The source made the active and inactive calls. The rule behind the calls is not given here.
Assays:
Rattus norvegicus [1] = organism: Rattus norvegicus; experiment: Positive allosteric modulation of rat brain AMPA receptor assessed as potentiation of 2 fold of (S)-AMPA-induced current amplitude by FlipR method
Procedure, shortened: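 Primary neuron cultures from rat embryonic cortex were stimulated with 300 μM AMPA. Membrane depolarization was read with a fluorescent membrane-potential dye in an imaging plate reader. Reported value is the drug concentration doubling the AMPA-induced fluorescence; n = 3, mean ± SEM (some n = 2).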

Rattus norvegicus [2] = organism: Rattus norvegicus; experiment: Positive allosteric modulation of rat cortex AMPA receptor expressed in Xenopus laevis oocytes assessed as concentration required to 2 fold potentiation of (S)-AMPA-induced current amplitude by voltage clamp technique; assay type: cell-based
Procedure, shortened: (§1)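 Two-electrode voltage clamp at room temperature on Xenopus laevis oocytes expressing rat cortex poly(A+) mRNA, using 10 μM (S)-AMPA. Oocytes were pre-screened with 100 μM S22286, applied 45 s before, 30 s during and 30 s after AMPA; those with under 130-fold potentiation were excluded. Read-outs were drug concentrations for 2-fold or 5-fold current increase, EC50, and maximal effect as % of the AMPA current; n ≥ 3.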

Rattus norvegicus [3] = organism: Rattus norvegicus; experiment: Positive allosteric modulation of rat cortex AMPA receptor expressed in Xenopus laevis oocytes assessed as potentiation of (S)-AMPA-induced current amplitude at 10 uM by voltage clamp technique relative to (S)-AMPA; assay type: cell-based; procedure, shortened: as §1
[4] = Positive allosteric modulation of rat cortex AMPA receptor expressed in Xenopus laevis oocytes assessed as potentiation of (S)-AMPA-induced current amplitude by voltage clamp technique; assay type: cell-based; procedure, shortened: as §1
Rattus norvegicus [5] = organism: Rattus norvegicus; experiment: Positive allosteric modulation of rat cortex AMPA receptor expressed in Xenopus laevis oocytes assessed as concentration required to 5 fold potentiation of (S)-AMPA-induced current amplitude by voltage clamp technique; assay type: cell-based; procedure, shortened: as §1
Rattus norvegicus [6] = organism: Rattus norvegicus; experiment: Positive allosteric modulation of AMPA receptor in Wistar rat hippocampus assessed as potentiation of (S)-AMPA-induced [3H]-NA release at 300 uM relative to (S)-AMPA
Procedure, shortened: (§2)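 Transverse hippocampal slices (300 μm) were loaded with [3H]noradrenaline ([…]) for 30 min at 37 °C, rinsed, then superfused with Krebs buffer, (S)-AMPA, or (S)-AMPA plus compound. Superfusate was collected in 5 min fractions and counted by scintillation. Fractional release was normalized to total radioactivity in all fractions plus tissue. Compound alone was compared with basal DMSO release, and co-application with (S)-AMPA alone (100%).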

Mus musculus [7] = experiment: Cognitive enhancing effect in CD-1 mouse assessed as recognition of familiar object at 0.3 to 1 mg/kg, po after 1 hr by object recognition test; assay type: functional, organism-based
Procedure, shortened: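 Three-session object recognition test in CD1 mice, with a 24 h interval between sessions. Dosing was oral, 1 h before each session. Read-out was a discrimination index: exploration time of the new object minus that of the familiar object in the last session. n = 13; one-way ANOVA versus control.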

Rattus norvegicus [8] = experiment: Positive allosteric modulation of AMPA receptor in Wistar rat dentate gyrus assessed as increase in tetanus-induced field excitatory postsynaptic potential amplitude at 30 mg/kg, ip administered 1 hr prior to tetanus challenge measured after 3 hrs relative to vehicle-treated control; assay type: functional, organism-based; parameters: dose 30 mg/kg
Procedure, shortened: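 Anaesthetised Wistar rats, 30 mg/kg ip. Field EPSPs recorded in hippocampal dentate gyrus, each amplitude the average of four stimuli. Values normalised to the mean of the 1 h baseline before injection, taken as 100%. LTP induced by tetanic stimulation 1 h after injection, then EPSPs followed for 3 h.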

Rattus norvegicus [9] = organism: Rattus norvegicus; experiment: Positive allosteric modulation of AMPA receptor in rat hippocampal CA1 region assessed as potentiation of AMPA-induced excitatory postsynaptic field potential half-width in CA1 region at 10 uM relative to basal value; assay type: tissue-based; conditions: Hippocampus
Procedure, shortened: (§3)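 Rat hippocampal slices were perfused with medium containing 1.2 mM Mg2+. EPSfPs were evoked in CA1 by Schaffer collateral stimulation, with compound at 10 μM. Area, amplitude and half-width were each normalized to the pre-application value (100%); n = 3.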

Mus musculus [10] = experiment: Toxicity in mouse assessed as hypothermia at 30 mg/kg, po after 30 mins; assay type: organism-based; parameters: dose 30 mg/kg, route oral; conditions: in vivo, 0.5 h
Procedure, shortened: (§4)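 Irwin test in mice: a single oral dose of 30 mg/kg, five animals per compound. Behavioural and physiological changes were recorded, including body temperature at 30 min post-dose.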

Rattus norvegicus [11] = experiment: Positive allosteric modulation of AMPA receptor in Wistar rat dentate gyrus assessed as increase in field excitatory postsynaptic potential amplitude at 30 mg/kg, ip after 1 hr; assay type: functional, organism-based; parameters: dose 30 mg/kg
Procedure, shortened: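 Anesthetized Wistar rats received 30 mg/kg ip. EPSfPs were recorded in the hippocampal dentate gyrus, with amplitude averaged over four stimuli. Values were normalized to the mean response during the 1 h baseline before injection (100%). One hour after injection, LTP was induced by tetanic stimulation and EPSfPs were followed for 3 h.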

Rattus norvegicus [12] = organism: Rattus norvegicus; experiment: Agonist activity at AMPA receptor in Wistar rat hippocampus assessed as [3H]-NA release at 300 uM relative to control; procedure, shortened: as §2
Rattus norvegicus [13] = organism: Rattus norvegicus; experiment: Positive allosteric modulation of AMPA receptor in rat hippocampal CA1 region assessed as potentiation of AMPA-induced excitatory postsynaptic field potential area in CA1 region at 10 uM relative to basal value; assay type: tissue-based; conditions: Hippocampus; procedure, shortened: as §3
Rattus norvegicus [14] = organism: Rattus norvegicus; experiment: Positive allosteric modulation of AMPA receptor in rat hippocampal CA1 region assessed as potentiation of AMPA-induced excitatory postsynaptic field potential amplitude in CA1 region at 10 uM relative to basal value; assay type: tissue-based; conditions: Hippocampus; procedure, shortened: as §3
Mus musculus [15] = experiment: Toxicity in mouse assessed as reduction in body temperature at 30 mg/kg, ip; assay type: organism-based; parameters: dose 30 mg/kg, route intraperitoneal; conditions: in vivo
Mus musculus [16] = experiment: Acute toxicity in mouse assessed as convulsion followed by apathy at 30 mg/kg, po; assay type: organism-based; parameters: dose 30 mg/kg, route oral; conditions: in vivo
Procedure, shortened: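 Irwin screen for acute neurotoxicity in mice: single oral dose of 30 mg/kg, then behavioural and physiological state recorded (convulsions, apathy, body temperature). Five animals per compound.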

Mus musculus [17] = experiment: Toxicity in mouse assessed as hypothermia at 30 mg/kg, po; assay type: organism-based; parameters: dose 30 mg/kg, route oral; conditions: in vivo; procedure, shortened: as §4

## CCN1C=NS(=O)(=O)c2cc(Cl)sc21
Rattus norvegicus [1]
  Activity: > 100 µM

## CCCN1C=NS(=O)(=O)c2c(Cl)sc(Cl)c21
Rattus norvegicus [1]
  Activity: > 100 µM

## O=S1(=O)N=CNc2c(Cl)sc(Cl)c21
Rattus norvegicus [2]
  Activity: > 100 µM

## CCN1C=NS(=O)(=O)c2sc(Cl)cc21
Rattus norvegicus [2]
  Activity: 172 µM
Rattus norvegicus [3]
  Emax: > 175%
Rattus norvegicus [1]
  Activity: > 100 µM

## O=S1(=O)N=CN(CCCF)c2cc(Cl)sc21
Rattus norvegicus [2]
  Activity: > 300 µM
Rattus norvegicus [3]
  Emax: 107%
Rattus norvegicus [1]
  Activity: 100 µM

## O=S1(=O)N=CN(CCF)c2cc(Cl)sc21
Rattus norvegicus [2]
  Activity: > 300 µM
Rattus norvegicus [3]
  Emax: 204%
Rattus norvegicus [1]
  Activity: > 100 µM

## CN1C=NS(=O)(=O)c2c(Cl)sc(Cl)c21
Rattus norvegicus [2]
  Activity: 81 µM
Rattus norvegicus [3]
  Emax: > 413%

## CCN1CNS(=O)(=O)c2c(Cl)sc(Cl)c21
Rattus norvegicus [2]
  Activity: 71 µM
Rattus norvegicus [3]
  Emax: > 955%
Rattus norvegicus [1]
  Activity: > 55 µM

## CN1C=NS(=O)(=O)c2sc(Cl)cc21
Rattus norvegicus [2]
  Activity: > 166 µM
Rattus norvegicus [1]
  Activity: > 100 µM

## O=S1(=O)N=CN(CC(F)F)c2c(Cl)sc(Cl)c21
Rattus norvegicus [1]
  Activity: > 100 µM

## O=S1(=O)N=CN(CF)c2cc(Cl)sc21
Rattus norvegicus [1]
  Activity: > 100 µM

## CC(C)N1CNS(=O)(=O)c2sc(Cl)cc21
Rattus norvegicus [2]
  Activity: 4.2 µM
Rattus norvegicus [3]
  Emax: 217%
Rattus norvegicus [1]
  Activity: 9.55 µM

## CC(C)N1C=NS(=O)(=O)c2sc(Cl)cc21
Rattus norvegicus [2]
  Activity: > 100 µM
Rattus norvegicus [3]
  Emax: > 277%
Rattus norvegicus [1]
  Activity: > 100 µM

## O=S1(=O)N=CN(CCF)c2c(Cl)sc(Cl)c21
Rattus norvegicus [2]
  Activity: 26.5 µM
Rattus norvegicus [3]
  Emax: > 2330%
Rattus norvegicus [1]
  Activity: 20.3 µM

## O=S1(=O)N=CN(CC(F)F)c2cc(Cl)sc21
Rattus norvegicus [1]
  Activity: 100 µM

## O=S1(=O)NCNc2cc(Cl)sc21
Rattus norvegicus [2]
  Activity: 216 µM
Rattus norvegicus [3]
  Emax: 253%
Rattus norvegicus [1]
  Activity: > 100 µM

## O=S1(=O)NCN(CCCF)c2cc(Cl)sc21
Rattus norvegicus [2]
  Activity: 12 µM
Rattus norvegicus [3]
  Emax: > 3780%
Rattus norvegicus [1]
  Activity: > 45.7 µM

## CCN1CNS(=O)(=O)c2cc(Cl)sc21
[4]
  EC50: 11 µM
Rattus norvegicus [2]
  Activity: 4.4 µM
Rattus norvegicus [3]
  Emax: 2830%
Rattus norvegicus [5]
  Activity: 24 µM
Rattus norvegicus [6]
  Activity: 281%
Mus musculus [7]
  Activity: Active
Rattus norvegicus [8]
  Activity: Active
Rattus norvegicus [9]
  Activity: 11.7%
Mus musculus [10]
  Activity: Non-toxic
Rattus norvegicus [11]
  Activity: Active
Rattus norvegicus [12]
  Activity: 34%
Rattus norvegicus [13]
  Activity: 18.3%
Rattus norvegicus [1]
  Activity: 10.4 µM
Rattus norvegicus [14]
  Activity: 3.7%

## CCCN1C=NS(=O)(=O)c2sc(Cl)cc21
Rattus norvegicus [3]
  Emax: 2070%
Mus musculus [15]
  T: 4.6 °C
Rattus norvegicus [1]
  Activity: > 100 µM

## CCCN1CNS(=O)(=O)c2sc(Cl)cc21
Rattus norvegicus [2]
  Activity: 15 µM
Rattus norvegicus [3]
  Emax: 2090%
Rattus norvegicus [1]
  Activity: 25.1 µM

## CCN1CNS(=O)(=O)c2sc(Cl)cc21
[4]
  EC50: 9.2 µM
Rattus norvegicus [2]
  Activity: 3.6 µM
Rattus norvegicus [3]
  Emax: 2270%
Rattus norvegicus [5]
  Activity: 18.5 µM

## CCCN1CNS(=O)(=O)c2c(Cl)sc(Cl)c21
Rattus norvegicus [2]
  Activity: > 300 µM
Rattus norvegicus [3]
  Emax: > 126%
Rattus norvegicus [1]
  Activity: > 100 µM

## CN1CNS(=O)(=O)c2sc(Cl)cc21
Rattus norvegicus [2]
  Activity: 36 µM
Rattus norvegicus [3]
  Emax: > 462%

## O=S1(=O)NCN(CCF)c2c(Cl)sc(Cl)c21
Rattus norvegicus [2]
  Activity: 113 µM
Rattus norvegicus [3]
  Emax: > 485%
Rattus norvegicus [1]
  Activity: > 100 µM

## O=S1(=O)NCN(CCF)c2cc(Cl)sc21
Rattus norvegicus [2]
  Activity: 2 µM
Rattus norvegicus [3]
  Emax: 5600%
Mus musculus [16]
  Activity: Toxic
Rattus norvegicus [13]
  Activity: 9.3%
Rattus norvegicus [1]
  Activity: 3.32 µM
Rattus norvegicus [14]
  Activity: 33.7%

## O=S1(=O)NCNc2c(Cl)sc(Cl)c21
Rattus norvegicus [2]
  Activity: 72 µM
Rattus norvegicus [3]
  Emax: > 973%
Rattus norvegicus [1]
  Activity: > 100 µM

## CCN1C=NS(=O)(=O)c2c(Cl)sc(Cl)c21
Rattus norvegicus [2]
  Activity: 42 µM
Rattus norvegicus [3]
  Emax: > 1000%

## O=S1(=O)NCN(CC(F)F)c2cc(Cl)sc21
Mus musculus [17]
  Activity: 60%
Rattus norvegicus [2]
  Activity: 1.6 µM
Rattus norvegicus [3]
  Emax: 2560%
Rattus norvegicus [9]
  Activity: 14.3%
Rattus norvegicus [13]
  Activity: 22.7%
Rattus norvegicus [1]
  Activity: 2.9 µM
Rattus norvegicus [14]
  Activity: 15.3%

## O=S1(=O)NCN(CC(F)F)c2c(Cl)sc(Cl)c21
Rattus norvegicus [2]
  Activity: 235 µM
Rattus norvegicus [3]
  Emax: > 227%
Rattus norvegicus [1]
  Activity: > 100 µM

## CN1CNS(=O)(=O)c2c(Cl)sc(Cl)c21
Rattus norvegicus [2]
  Activity: 5.4 µM
Rattus norvegicus [3]
  Emax: 2920%

From ChEMBL document CHEMBL3085641, “Development of thiophenic analogues of benzothiadiazine dioxides as new powerful potentiators of 2-amino-3-(3-hydroxy-5-methylisoxazol-4-yl)propionic acid (AMPA) receptors” (J Med Chem, 2013)
